Published values pooled from the literature.
Protocols differ between the studies behind these lines.
Target: Serine/threonine-protein kinase 32C (STK32C, Homo sapiens, UniProt Q86UX6)

Structure (SMILES)	read-out	technique	concentration	remaining binding [%]
F[C@@H]1CCN(c2nccc(-c3cnn4ncccc34)n2)C1	binding	–	1 µM	89
O=C(c1ccc(Nc2ncc(Cl)c(-c3ccc(Cl)s3)n2)cc1)N1CCC(N2CCCC2)CC1	binding	competition with immobilised ligand	1 µM	100
CC(C)(C)c1ccc(-c2nc(CBr)nn2-c2cccc(O)c2)cc1	cell-free assay	competition with immobilised ligand	10 µM	54
O=C(NCCCN1CCOCC1)c1ccc(Nc2ncc(Cl)c(-c3ccc(Cl)s3)n2)cc1	binding	competition with immobilised ligand	1 µM	100
O=C(NCC1CCOCC1)c1n[nH]cc1NC(=O)c1c(F)cccc1F	binding	competition with immobilised ligand	1 µM	100
N[C@@H]1CCN(c2nccc(-c3cnn4ncccc34)n2)C1	binding	–	1 µM	99
C=CC(=O)N1CCC(C(=O)NCC(=O)N2CCN(c3nc(-c4cnc(N)nc4C(F)F)nc(N4CCOCC4)n3)CC2)CC1	binding	competition with immobilised ligand	1 µM	99
C[C@@H]1CN(c2cc(-c3nn(C)c4ccc(OC5(C)CC5)cc34)ncn2)C[C@H](C)O1	cell-free assay	competition with immobilised ligand	1 µM	100
COc1cnc(Nc2cccc(S(N)(=O)=O)c2)nc1N1CCN(c2ccccc2)CC1	binding	competition with immobilised ligand	1 µM	100
O=C(N[C@H]1CCCCC/C=C\C2C[C@@]2(C(=O)O)NC(=O)[C@@H]2C[C@@H](Oc3ccncc3)CN2C1=O)OC1CCCC1 (some centres unmarked)	binding	competition with immobilised ligand	1 µM	100
CN(c1nccc(-c2cnn3ncccc23)n1)C1CC1	binding	–	1 µM	70
O=C(Nc1cnc(Oc2ccc(F)cc2)nc1)N1CCc2ncccc2[C@@H]1c1ccc(F)cc1	cell-free assay	competition with immobilised ligand	1 µM	96
FC(F)(F)Oc1cccc(-c2cnc3ccc(-c4ccncc4)nn23)c1	binding	competition with immobilised ligand	5 µM	89
CN(C)c1ncc(F)c(-c2cnn3ncccc23)n1	binding	–	1 µM	87
CC(=O)N1CCC(c2ccc(C(=O)NC(=N)N)cc2C(F)(F)F)CC1	cell-free assay	competition with immobilised ligand	1 µM	100
C[C@H]1CCN(c2nccc(-c3cnn4ncccc34)n2)C1	binding	–	1 µM	100
CN1CCN(c2cnc3c(C4CCN(C(=O)c5ccc(OC(F)(F)F)cc5N)CC4)ncnc3c2)CC1	cell-free assay	competition with immobilised ligand	1 µM	100
